Experimental data from ChEMBL document CHEMBL5030534, “Discovery of Novel Anti-Breast-Cancer Inhibitors by Synergistically Antagonizing Microtubule Polymerization and Aryl Hydrocarbon Receptor Expression” (J Med Chem, 2021).
Calls of active or inactive are those of the source. No cut-off for these calls is given here.

How the values were obtained:
[1] = Antiproliferative activity against human MCF7/ADR cells assessed as reduction in cell viability incubated for 48 hrs by MTT assay; assay type: functional, cell-based; details: MCF7, 48 h
Procedure, shortened: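 Cells seeded at 5 × 10³ per well, incubated overnight, then exposed to a range of compound concentrations for 48 h. MTT added for 4 h, medium replaced with DMSO, absorbance read at 570 nm. Three independent runs.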

MCF7 [2] = assay: Induction of apoptosis in human MCF7 cells assessed as necrotic cells at 2 nM measured after 24 hrs by Annexin V-FITC and PI staining based flow cytometry assay (reference value: 0.9%); assay type: functional
MCF7 [3] = assay: Induction of apoptosis in human MCF7 cells assessed as late apoptotic cells at 2 nM measured after 24 hrs in presence of DMBA by Annexin V-FITC and PI staining based flow cytometry assay (reference value: 1.5%); assay type: functional
MCF7 [4] = assay: Induction of apoptosis in human MCF7 cells assessed as increase in cleaved Caspase-3 protein expression at 1 to 4 nM; assay type: functional, cell-based; details: dose 1-4 nM
Procedure, shortened: (§1)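 MCF-7 seeded 4 × 10⁵ per well for 24 h, then DMSO or compound at 1, 2, 4 nM for 24 h. Lysates protein-normalized to 3 mg/mL by BCA, resolved on 4–20% SDS-PAGE and immunoblotted. Bands quantified relative to β-actin (cell-cycle proteins) or GAPDH (apoptosis proteins); n = 3.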

MCF7 [5] = assay: Cell cycle arrest in human MCF7 cells assessed as accumulation of cells at G2/M phase at 0.5 to 2 nM measured after 24 hrs by propidium iodide staining based flow cytometric analysis relative to control; assay type: functional; details: dose 0.5-2 nM
Procedure, shortened: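 MCF-7 seeded 4 × 10⁵ per well for 24 h, treated with DMSO or 0.5, 1, 2 nM. Fixed in 75% ethanol at −20 °C for 12 h, stained with PI by cell-cycle kit, analysed by flow cytometry. Three runs.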

MCF7 [6] = assay: Induction of apoptosis in human MCF7 cells assessed as early apoptotic cells at 2 nM measured after 24 hrs by Annexin V-FITC and PI staining based flow cytometry assay (reference value: 0.90%); assay type: functional
MCF7 [7] = assay: Induction of apoptosis in human MCF7 cells assessed as increase in cleaved Caspase-9 protein expression at 1 to 4 nM; assay type: functional, cell-based; details: dose 1-4 nM; procedure, shortened: as §1
Tubulin (Homo sapiens) = Tubulin (Homo sapiens) (UniProt P68371+Q9H4B7+P0DPH7+P68366+Q13509+Q71U36+P04350+Q3ZCM7+P07437+P68363+Q9BQE3+Q6PEY2+Q13885+Q9BVA1+Q9BUF5); assay: Induction of microtubule damage in human MCF7 cells at 0.5 nM incubated for 48 hrs by DAPI staining based immunofluorescence assay; assay type: cell-based
Procedure, shortened: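 Blocked with goat serum for 20 min, probed with anti-β-tubulin for 2 h, fluorescent secondary antibody and DAPI nuclear stain, imaged by laser confocal microscopy.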

MCF7 [8] = assay: Antiproliferative activity against human MCF7 cells assessed as cell growth inhibition at 2 nM in presence of DMBA; assay type: functional, cell-based
MCF7 [9] = assay: Antitumor activity against human MCF7 cells xenografted in BALB/c nude mouse assessed as increase in apoptotic cells at 1 mg/kg, iv administered every 2 days for 21 days by TUNEL staining based assay; assay type: functional, organism-based; details: time 21.0 day
Procedure, shortened: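 Same subcutaneous MCF-7 nude-mouse xenografts dosed iv every 2 days for 21 days. Tumors then fixed, paraffin-embedded and sectioned. Apoptotic cells detected by TUNEL fluorescent staining with DNA counterstain; microvessel density measured by anti-CD31 immunohistochemistry.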

MCF7 [10] = assay: Induction of apoptosis in human MCF7 cells assessed as early apoptotic cells at 2 nM measured after 24 hrs by Annexin V-FITC and PI staining based flow cytometry assay (reference value: 1%); assay type: functional
MCF7 [11] = assay: Induction of apoptosis in human MCF7 cells assessed as viable cells at 2 nM measured after 24 hrs in presence of DMBA by Annexin V-FITC and PI staining based flow cytometry assay (reference value: 96.5%); assay type: functional; details: read-out: Activity
MCF7 [12] = assay: Antitumor activity against human MCF7 cells xenografted in BALB/c nude mouse assessed as decrease in tumor weight at 1 mg/kg, iv administered every 2 days for 21 days and measured every 2 days; assay type: functional; design: scale not given: the % may be the effect or the level left; details: time 21 day
Procedure, shortened: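 MCF-7 cells (6 × 10⁶) injected subcutaneously into right flank of BALB/c nude mice; after 7 days animals randomized, eight per group. Dosing iv every 2 days for 21 days, vehicle 10% DMSO/5% Tween 80/85% saline. Tumor size and body weight recorded every 2 days; tumors excised and weighed at sacrifice.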

L02 = assay: Antiproliferative activity against human L-O2 cells assessed as reduction in cell viability incubated for 48 hrs by MTT assay; assay type: cell-based; details: L02, 48 h
Procedure, shortened: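 Cells seeded at 5 × 10³ per well, incubated overnight, then exposed to a range of compound concentrations for 48 h. MTT added for 4 h, medium replaced with DMSO, absorbance read at 570 nm. MCF-7, L-O2 grown in DMEM; MCF-10A, MCF-7/ADR in RPMI 1640. Three independent runs.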

[13] = target: T1, Aryl hydrocarbon receptor (Homo sapiens, UniProt P35869); assay: Inhibition of AhR signalling in human MCF7 cells assessed as reduction in AhR level at 2 nM incubated for 24 hrs in presence of DMBA by Western blot analysis; assay type: cell-based; details: mcf7, 24 h, 0.002 µM
T1 sequence (P35869 whole entry): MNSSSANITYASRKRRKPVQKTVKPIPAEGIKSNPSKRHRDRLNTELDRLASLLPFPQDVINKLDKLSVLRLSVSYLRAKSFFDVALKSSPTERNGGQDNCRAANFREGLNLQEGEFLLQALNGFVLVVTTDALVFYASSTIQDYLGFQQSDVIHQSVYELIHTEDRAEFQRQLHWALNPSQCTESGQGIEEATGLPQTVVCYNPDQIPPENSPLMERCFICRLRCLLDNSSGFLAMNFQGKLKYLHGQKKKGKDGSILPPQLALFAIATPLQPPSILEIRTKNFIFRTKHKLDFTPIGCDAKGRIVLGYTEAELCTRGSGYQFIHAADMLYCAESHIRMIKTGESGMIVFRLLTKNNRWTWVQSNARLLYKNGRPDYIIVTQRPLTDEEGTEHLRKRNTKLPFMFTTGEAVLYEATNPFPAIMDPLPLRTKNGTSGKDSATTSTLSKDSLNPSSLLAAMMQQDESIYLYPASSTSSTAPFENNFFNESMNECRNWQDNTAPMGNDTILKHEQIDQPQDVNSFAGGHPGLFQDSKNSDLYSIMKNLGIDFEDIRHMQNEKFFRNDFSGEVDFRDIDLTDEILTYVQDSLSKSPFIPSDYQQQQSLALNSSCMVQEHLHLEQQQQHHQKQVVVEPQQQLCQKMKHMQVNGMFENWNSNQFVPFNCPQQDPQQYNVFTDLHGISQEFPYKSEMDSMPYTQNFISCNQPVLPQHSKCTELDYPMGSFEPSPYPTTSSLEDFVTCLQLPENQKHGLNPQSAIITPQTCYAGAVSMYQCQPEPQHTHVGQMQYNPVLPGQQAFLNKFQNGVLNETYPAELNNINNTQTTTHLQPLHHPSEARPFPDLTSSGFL
Procedure, shortened: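 MCF-7 treated with DMBA (400 nM), DMBA plus 2 nM, or 2 nM alone. AhR measured by Western blot relative to loading control; n = 3.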

MCF7 [14] = assay: Induction of apoptosis in human MCF7 cells assessed as necrotic cells at 0.5 nM measured after 24 hrs by Annexin V-FITC and PI staining based flow cytometry assay (reference value: 0.28%); assay type: functional

Cc1nc(N(C)c2ccc3c(c2)cc(C)n3C)c2ccccc2n1
IC50 [1]: 0.9 nM | Activity (MCF7 [2]): 8.3% | Activity (MCF7 [3]): 22% | Activity (MCF7 [4]): Active | Activity (MCF7 [5]): 46.87% | Activity (MCF7 [6]): 12.1% | Activity (MCF7 [7]): Active | Activity (Tubulin (Homo sapiens)): inactive | Activity (MCF7 [8]): Active | Activity (MCF7 [9]): Active | Activity (MCF7 [10]): 6.9% | viability at 0.002 µM (MCF7 [11]): 67.5% | Activity (MCF7 [12]): 81.1% | IC50 (L02): 4.6 nM | inhibition (INH) [13]: Active | Activity (MCF7 [14]): 0.52%
